Measurements reported in ChEMBL document CHEMBL1124320, “2,2-Difluoro-5-hexyne-1,4-diamine: a potent enzyme-activated inhibitor of ornithine decarboxylase” (J Med Chem, 1989).

Experiments:
[1] = In vitro inhibition against rat aorta semicarbazide-sensitive amine oxidase; type: tissue-based
[2] = target: ornithine decarboxylase (Rattus norvegicus) (UniProt P09057); test: Time of half-inactivation of ornithine decarboxylase extrapolated to infinite inhibitor concentration was determined; conditions: in vitro
[3] = target: T1, Ornithine decarboxylase (Rattus norvegicus, UniProt P09057); test: In vitro inhibition against ornithine decarboxylase
T1 sequence (P09057 whole entry): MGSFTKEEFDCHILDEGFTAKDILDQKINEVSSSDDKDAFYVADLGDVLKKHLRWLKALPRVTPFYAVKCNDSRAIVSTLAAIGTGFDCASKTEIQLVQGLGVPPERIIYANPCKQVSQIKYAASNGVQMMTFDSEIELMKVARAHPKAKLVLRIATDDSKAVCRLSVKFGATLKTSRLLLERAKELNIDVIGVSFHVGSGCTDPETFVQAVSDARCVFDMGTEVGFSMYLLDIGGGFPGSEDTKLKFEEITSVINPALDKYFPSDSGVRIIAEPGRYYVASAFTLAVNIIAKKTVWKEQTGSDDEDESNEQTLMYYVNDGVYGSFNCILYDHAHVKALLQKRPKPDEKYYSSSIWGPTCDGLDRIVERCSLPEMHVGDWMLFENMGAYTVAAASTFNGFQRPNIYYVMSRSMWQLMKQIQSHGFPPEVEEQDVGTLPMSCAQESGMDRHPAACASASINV
Method in brief: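 Time-dependent inactivation of partially purified rat liver ODC (thioacetamide-induced, acid treatment at pH 4.6). Enzyme incubated at 37 °C in 30 mM phosphate pH 7.1, 5 mM DTT and 0.1 mM pyridoxal phosphate with varied inhibitor concentrations. Aliquots were assayed at intervals. Half-inactivation times were plotted against 1/[I] (Kitz–Wilson, least-squares fit) to give apparent K_I and τ1/2.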

[4] = target: T2, S-adenosylmethionine decarboxylase proenzyme (Homo sapiens) (UniProt P17707)
T2 sequence (whole entry): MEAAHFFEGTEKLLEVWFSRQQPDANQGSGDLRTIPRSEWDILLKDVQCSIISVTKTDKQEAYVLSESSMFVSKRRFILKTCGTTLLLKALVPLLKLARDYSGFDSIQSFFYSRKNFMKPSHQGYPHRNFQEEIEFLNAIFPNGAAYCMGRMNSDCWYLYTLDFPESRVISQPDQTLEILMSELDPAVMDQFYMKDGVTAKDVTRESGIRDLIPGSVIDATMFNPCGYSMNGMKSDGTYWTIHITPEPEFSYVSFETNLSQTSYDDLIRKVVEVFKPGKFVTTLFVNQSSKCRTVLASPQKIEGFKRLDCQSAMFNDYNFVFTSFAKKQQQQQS

In the case of `C#CC(N)CC(F)(F)CN` (stereo unspecified), the Ki [1] is reported as 0.1 µM.

`C#C[C@@H](N)CC[C@H](C)N` gave a half-inactivation time [2] of 1.7 min and a Ki [3] of 3 µM.

Compound `NCCCCN` has a Ka [4] of 16 µM.

With `NCCCC(N)(CF)C(=O)O` (stereo unspecified) the half-inactivation time [2] was 2.6 min and the Ki [3] was 2.7 µM.
